Test results from ChEMBL document CHEMBL1122230, “Quantitative aspects of the receptor binding of cytokinin agonists and antagonists” (J Med Chem, 1983).

What follows are compounds tested on Nicotiana tabacum (assay: Concentration at which 50% of maximum response of callus yield derived from Nicotiana tabacum var is obtained).
Type: functional
Method in brief: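 Three Nicotiana tabacum callus pieces of ca. 10 mg fresh weight were placed per culture. E50 is the concentration giving 50% of maximal callus yield.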

In order of falling “Log 1/E50” value:
1. CC(C)=CCNc1[nH]c(C)nc2nccc1-2  0.08
2. Cc1nc(Nc2cccc(Cl)c2)c2cc[nH]c2n1  -0.66
3. Cc1nc(NCc2ccccc2)c2cc[nH]c2n1 [ROLODINE]  -0.72
4. CCCCCNc1[nH]c(C)nc2nccc1-2  -0.72
5. Cc1nc(Nc2cccc(I)c2)c2cc[nH]c2n1  -0.73
6. Cc1nc(Nc2cccc(Br)c2)c2cc[nH]c2n1  -0.8
7. CCCCC(CC)CNc1[nH]c(C)nc2nccc1-2 (stereo unspecified)  -0.84
8. Cc1cccc(Nc2[nH]c(C)nc3nccc2-3)c1  -1.12
9. CCOCCNc1[nH]c(C)nc2nccc1-2  -1.37
10. Cc1nc(NCCc2ccccc2)c2cc[nH]c2n1  -1.37

These compounds were tested on Nicotiana tabacum (assay: Inhibition of 50% growth of tobacco callus derived from Nicotiana tabacum var on medium with 0.05 uM kinetin but without anti-cytokinin; NR=not reached to the maximum growth within the concentration range tested).
Type: functional, organism-based
Method in brief: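 Basal medium with 0.05 μM kinetin plus the test compound at a series of concentrations, pH 5.6 (1 N NaOH), autoclaved at 1.0 kg/cm² for 15 min. Three tobacco callus pieces of ca. 10 mg fresh weight were used per culture. I50 is the concentration giving 50% of the callus growth seen on kinetin medium without anticytokinin.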

For `Cc1nc(NCCO)c2cc[nH]c2n1`, the “Log 1/I50” value was “Not reached”.
